Data from ChEMBL document CHEMBL1833959, “Itraconazole side chain analogues: structure-activity relationship studies for inhibition of endothelial cell proliferation, vascular endothelial growth factor receptor 2 (VEGFR2) glycosylation, and hedgehog signaling” (2011).
Active and inactive are the calls of the source. The calls are words filed in the database; no cut-off is given here.

Columns and labels:
HUVEC [1] = assay: Ratio of itraconazole IC50 to compound IC50 for antiangiogenic activity in human HUVEC cells assessed as inhibition of cell proliferation; assay type: functional
[2] = target: Vascular endothelial growth factor receptor 2 (Homo sapiens) (UniProt P35968); assay: Inhibition of VEGFR2 glycosylation in human HUVEC cells at 2 uM after 24 hrs by Western blot analysis; assay type: cell-based
Chain of Vascular endothelial growth factor receptor 2 (Homo sapiens) (P35968 whole entry): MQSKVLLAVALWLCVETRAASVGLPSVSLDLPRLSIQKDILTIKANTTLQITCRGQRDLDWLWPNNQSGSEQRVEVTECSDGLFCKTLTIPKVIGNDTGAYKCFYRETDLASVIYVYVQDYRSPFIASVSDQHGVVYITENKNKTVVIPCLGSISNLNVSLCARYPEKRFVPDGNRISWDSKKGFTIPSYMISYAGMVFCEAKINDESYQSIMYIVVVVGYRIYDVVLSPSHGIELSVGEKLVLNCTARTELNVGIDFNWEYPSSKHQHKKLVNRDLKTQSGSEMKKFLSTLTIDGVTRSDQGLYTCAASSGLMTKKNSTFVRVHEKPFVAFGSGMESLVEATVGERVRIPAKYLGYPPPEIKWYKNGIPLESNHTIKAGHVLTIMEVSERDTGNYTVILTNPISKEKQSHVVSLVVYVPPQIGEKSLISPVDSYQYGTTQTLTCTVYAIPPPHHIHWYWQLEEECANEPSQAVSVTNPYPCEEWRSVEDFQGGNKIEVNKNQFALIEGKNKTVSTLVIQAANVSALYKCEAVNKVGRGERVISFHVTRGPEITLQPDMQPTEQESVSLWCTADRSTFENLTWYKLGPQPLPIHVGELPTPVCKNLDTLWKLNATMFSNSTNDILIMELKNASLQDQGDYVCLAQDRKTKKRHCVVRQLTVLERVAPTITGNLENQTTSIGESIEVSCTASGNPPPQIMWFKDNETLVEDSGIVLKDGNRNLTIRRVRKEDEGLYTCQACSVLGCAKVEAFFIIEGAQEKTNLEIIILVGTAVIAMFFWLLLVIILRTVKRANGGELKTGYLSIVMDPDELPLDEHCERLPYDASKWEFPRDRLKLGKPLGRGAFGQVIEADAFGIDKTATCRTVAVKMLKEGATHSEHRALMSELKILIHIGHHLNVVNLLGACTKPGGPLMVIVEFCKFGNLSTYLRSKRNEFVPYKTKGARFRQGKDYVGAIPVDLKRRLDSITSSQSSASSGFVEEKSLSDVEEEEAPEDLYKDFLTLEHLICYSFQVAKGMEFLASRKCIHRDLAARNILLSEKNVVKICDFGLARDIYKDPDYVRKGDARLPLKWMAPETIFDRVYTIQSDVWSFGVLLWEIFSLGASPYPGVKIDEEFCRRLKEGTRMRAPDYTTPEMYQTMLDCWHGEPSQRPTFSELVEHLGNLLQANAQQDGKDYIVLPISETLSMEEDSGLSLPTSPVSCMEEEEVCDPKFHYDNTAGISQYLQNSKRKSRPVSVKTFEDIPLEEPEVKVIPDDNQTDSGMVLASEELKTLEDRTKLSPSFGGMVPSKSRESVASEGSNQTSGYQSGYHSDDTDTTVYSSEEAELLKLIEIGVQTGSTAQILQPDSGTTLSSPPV
In short: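 Pooled HUVEC (passage ≤8, EGM-2) seeded 5 × 10^4 per well, recovered overnight, then given fresh media with analogue added from 200X DMSO stocks; 24 h exposure. Cells lysed in 2X SDS sample buffer (ice 10 min, boiled 10 min), 6% SDS-PAGE, PVDF blot probed with anti-VEGFR2 and HRP anti-rabbit IgG, ECL detection.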

[3] = Ratio of itraconazole IC50 to compound IC50 for antiproliferative activity against mouse Ptch+/- p53-/- medulloblastoma cells isolated from allografts in nude Harlan mouse after 96 hrs; assay type: functional, Medulloblastoma cell
In short: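 Ptch−/+;p53−/− MB cells from nude-mouse allografts (ficoll-purified, three neurosphere passages, CD15 confirmed by flow cytometry) disaggregated and seeded in NBMedia with multiple analogue concentrations for 96 h. Cell number read by MTS-type CellTiter 96 AQueous absorbance; IC50 fitted from dose–response curves of mean corrected absorbance normalized to control, expressed relative to itraconazole.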

[4] = Inhibition of hedgehog signaling pathway in mouse Ptch+/- p53-/- medulloblastoma cells assessed as inhibition of receptor-mediated Gli1 transcriptional activity at antiproliferative IC90 concentration after 24 hrs by RT-PCR analysis relative to control
HUVEC [5] = assay: Ratio of itraconazole IC50 to compound […] for antiangiogenic activity in human HUVEC cells assessed as inhibition of cell proliferation; assay type: functional

Row | SMILES | inhibition [2] | fold change (FC) [4] | Ratio IC50 (HUVEC [1]) | Ratio IC50 [3] | Ratio (HUVEC [5])
1 | O=c1n(-c2ccc(N3CCN(c4ccc(OC[C@@H]5CO[C@@](Cn6cncn6)(c6ccc(Cl)cc6Cl)O5)cc4)CC3)cc2)cnn1C1CCCCC1 | Active | > 0.45 | 0.44 | 0.37 | 
2 | CCC#CCCn1ncn(-c2ccc(N3CCN(c4ccc(OC[C@@H]5CO[C@@](Cn6cncn6)(c6ccc(Cl)cc6Cl)O5)cc4)CC3)cc2)c1=O | inactive | < 0.15 | 1.09 | 1.07 | 
3 | CC[C@H](C)n1ncn(-c2ccc(N3CCN(c4ccc(OC[C@H]5CO[C@@](Cn6cncn6)(c6ccc(Cl)cc6Cl)O5)cc4)CC3)cc2)c1=O | Active |  | 3.1 | 2.1 | 
4 | CC/C=C\CCn1ncn(-c2ccc(N3CCN(c4ccc(OC[C@@H]5CO[C@@](Cn6cncn6)(c6ccc(Cl)cc6Cl)O5)cc4)CC3)cc2)c1=O | inactive | < 0.15 | 0.73 | 0.94 | 
5 | CC(C)Cn1ncn(-c2ccc(N3CCN(c4ccc(OC[C@@H]5CO[C@@](Cn6cncn6)(c6ccc(Cl)cc6Cl)O5)cc4)CC3)cc2)c1=O | Active | > 0.45 | 1.32 | 0.86 | 
6 | N#CCCCCCn1ncn(-c2ccc(N3CCN(c4ccc(OC[C@@H]5CO[C@@](Cn6cncn6)(c6ccc(Cl)cc6Cl)O5)cc4)CC3)cc2)c1=O | Active | 0.16 | 0.18 | 0.84 | 
7 | CC/C=C/CCn1ncn(-c2ccc(N3CCN(c4ccc(OC[C@@H]5CO[C@@](Cn6cncn6)(c6ccc(Cl)cc6Cl)O5)cc4)CC3)cc2)c1=O | inactive | < 0.15 | 1.57 | 0.63 | 
8 | O=c1[nH]ncn1-c1ccc(N2CCN(c3ccc(OC[C@@H]4CO[C@@](Cn5cncn5)(c5ccc(Cl)cc5Cl)O4)cc3)CC2)cc1 | inactive | < 0.15 | 2.78 | 0.89 | 
9 | CCC(C)n1ncn(-c2ccc(N3CCN(c4ccc(OCC5COC(Cn6cncn6)(c6ccc(Cl)cc6Cl)O5)cc4)CC3)cc2)c1=O (stereo not drawn) [ITRACONAZOLE] | Active | < 0.15 | 1 | 1 | 
10 | Cn1ncn(-c2ccc(N3CCN(c4ccc(OC[C@@H]5CO[C@@](Cn6cncn6)(c6ccc(Cl)cc6Cl)O5)cc4)CC3)cc2)c1=O | inactive | > 0.45 | 4 | 2.71 | 
11 | CCCC(C)n1ncn(-c2ccc(N3CCN(c4ccc(OC[C@@H]5CO[C@@](Cn6cncn6)(c6ccc(Cl)cc6Cl)O5)cc4)CC3)cc2)c1=O (mixture of isomers) | Active | < 0.15 | 0.75 | 0.38 | 
12 | CC(C)CCn1ncn(-c2ccc(N3CCN(c4ccc(OC[C@@H]5CO[C@@](Cn6cncn6)(c6ccc(Cl)cc6Cl)O5)cc4)CC3)cc2)c1=O | Active | < 0.15 | 1.42 | 0.41 | 
13 | CCn1ncn(-c2ccc(N3CCN(c4ccc(OC[C@@H]5CO[C@@](Cn6cncn6)(c6ccc(Cl)cc6Cl)O5)cc4)CC3)cc2)c1=O | inactive | > 0.45 | 2.94 | 1.62 | 
14 | CC[C@H](C)n1ncn(-c2ccc(N3CCN(c4ccc(OC[C@@H]5CO[C@@](Cn6cncn6)(c6ccc(Cl)cc6Cl)O5)cc4)CC3)cc2)c1=O | Active |  | 0.8 | 1.3 | 
15 | CC(C)n1ncn(-c2ccc(N3CCN(c4ccc(OC[C@@H]5CO[C@@](Cn6cncn6)(c6ccc(Cl)cc6Cl)O5)cc4)CC3)cc2)c1=O | inactive | > 0.45 | 2.18 | 1.06 | 
16 | CC[C@@H](C)n1ncn(-c2ccc(N3CCN(c4ccc(OC[C@@H]5CO[C@](Cn6cncn6)(c6ccc(Cl)cc6Cl)O5)cc4)CC3)cc2)c1=O | inactive |  | 3.7 | 2.3 | 
17 | [N-]=[N+]=NCCCCCCn1ncn(-c2ccc(N3CCN(c4ccc(OC[C@@H]5CO[C@@](Cn6cncn6)(c6ccc(Cl)cc6Cl)O5)cc4)CC3)cc2)c1=O | Active | 0.16 | 0.3 | 0.7 | 
18 | C#CCCCn1ncn(-c2ccc(N3CCN(c4ccc(OC[C@H]5CO[C@](Cn6cncn6)(c6ccc(Cl)cc6Cl)O5)cc4)CC3)cc2)c1=O | inactive | < 0.15 | 0.14 | 0.71 | 
19 | CC[C@H](C)n1ncn(-c2ccc(N3CCN(c4ccc(OC[C@H]5CO[C@](Cn6cncn6)(c6ccc(Cl)cc6Cl)O5)cc4)CC3)cc2)c1=O | Active |  | 1.6 | 1.3 | 
20 | CC[C@@H](C)n1ncn(-c2ccc(N3CCN(c4ccc(OC[C@@H]5CO[C@@](Cn6cncn6)(c6ccc(Cl)cc6Cl)O5)cc4)CC3)cc2)c1=O | Active |  | 1.1 | 1.4 | 
21 | CC[C@H](C)n1ncn(-c2ccc(N3CCN(c4ccc(OC[C@@H]5CO[C@](Cn6cncn6)(c6ccc(Cl)cc6Cl)O5)cc4)CC3)cc2)c1=O | Active |  | 3.2 | 1.5 | 
22 | CCCCCCCCn1ncn(-c2ccc(N3CCN(c4ccc(OC[C@@H]5CO[C@@](Cn6cncn6)(c6ccc(Cl)cc6Cl)O5)cc4)CC3)cc2)c1=O | inactive | < 0.15 |  | 0.67 | 2.24

Further lines, with some results ahead:

Row | inhibition [2] | fold change (FC) [4] | SMILES | Ratio IC50 (HUVEC [1]) | Ratio IC50 [3] | Ratio (HUVEC [5])
23 | Active | 0.16 | O=c1n(-c2ccc(N3CCN(c4ccc(OC[C@@H]5CO[C@@](Cn6cncn6)(c6ccc(Cl)cc6Cl)O5)cc4)CC3)cc2)cnn1CC1CCCC1 | 0.5 | 0.5 | 
24 | inactive | < 0.15 | CCCCCn1ncn(-c2ccc(N3CCN(c4ccc(OC[C@@H]5CO[C@@](Cn6cncn6)(c6ccc(Cl)cc6Cl)O5)cc4)CC3)cc2)c1=O | 1.09 | 0.66 | 
25 | Active | 0.16 | CCC1(Cn2ncn(-c3ccc(N4CCN(c5ccc(OC[C@@H]6CO[C@@](Cn7cncn7)(c7ccc(Cl)cc7Cl)O6)cc5)CC4)cc3)c2=O)COC1 | 0.77 | 0.74 | 
26 | inactive | > 0.45 | CC1(CCCCCCCn2ncn(-c3ccc(N4CCN(c5ccc(OC[C@@H]6CO[C@@](Cn7cncn7)(c7ccc(Cl)cc7Cl)O6)cc5)CC4)cc3)c2=O)N=N1 |  | 1.18 | 1.1
27 | inactive | < 0.15 | O=c1n(-c2ccc(N3CCN(c4ccc(OC[C@@H]5CO[C@@](Cn6cncn6)(c6ccc(Cl)cc6Cl)O5)cc4)CC3)cc2)cnn1CCCCCCc1ccccc1 |  | 0.69 | 1.45
28 | inactive |  | CC[C@@H](C)n1ncn(-c2ccc(N3CCN(c4ccc(OC[C@H]5CO[C@@](Cn6cncn6)(c6ccc(Cl)cc6Cl)O5)cc4)CC3)cc2)c1=O | 3.9 | 1.7 | 
29 | Active |  | CC[C@@H](C)n1ncn(-c2ccc(N3CCN(c4ccc(OC[C@H]5CO[C@](Cn6cncn6)(c6ccc(Cl)cc6Cl)O5)cc4)CC3)cc2)c1=O | 2.5 | 1.7 | 
30 | inactive | > 0.45 | CCCCn1ncn(-c2ccc(N3CCN(c4ccc(OC[C@@H]5CO[C@@](Cn6cncn6)(c6ccc(Cl)cc6Cl)O5)cc4)CC3)cc2)c1=O | 2.1 | 0.7 | 
31 | Active | < 0.15 | CCCn1ncn(-c2ccc(N3CCN(c4ccc(OC[C@@H]5CO[C@@](Cn6cncn6)(c6ccc(Cl)cc6Cl)O5)cc4)CC3)cc2)c1=O | 1.06 | 1.01 | 
32 | Active | < 0.15 | CCC(CC)n1ncn(-c2ccc(N3CCN(c4ccc(OC[C@@H]5CO[C@@](Cn6cncn6)(c6ccc(Cl)cc6Cl)O5)cc4)CC3)cc2)c1=O | 1.1 | 0.54 | 
33 | inactive | > 0.45 | O=C(c1ccccc1)c1ccc(OCCCCCCn2ncn(-c3ccc(N4CCN(c5ccc(OC[C@@H]6CO[C@@](Cn7cncn7)(c7ccc(Cl)cc7Cl)O6)cc5)CC4)cc3)c2=O)cc1 | >69.9 | 0.8 | 
34 | Active | 0.16 | CC1(CCn2ncn(-c3ccc(N4CCN(c5ccc(OC[C@@H]6CO[C@@](Cn7cncn7)(c7ccc(Cl)cc7Cl)O6)cc5)CC4)cc3)c2=O)N=N1 | >13.8 | 1.32 | 
